Assays:
[1] = at 3.3 μM; cited from earlier work
[2] = system: lung (A549) cancer cell line; assay: SRB cytotoxicity assay in 2D monolayers, dark vs green light; format: cell-based, human; conditions: read-out: EC50 (cell growth inhibition); A549 2D, dark (0 J cm^−2)
In short: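 Cells were given test compound for 24 h. They were then irradiated (520 nm, 15 min, 21 mW cm−2, 19 J cm−2) or kept dark, and incubated a further 48 h. Cells were fixed in 10% TCA for 48 h at 4 °C and stained with 0.6% SRB. Absorbance was averaged over triplicate wells and viability taken relative to untreated wells. There were three biological replicates from different passages.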

[3] = system: wild type zebrafish embryos; conditions: intravenous or retro-orbital injection, embryo type not stated; cited from earlier work
[4] = reference value, aerated CD3OD; cited from earlier work

N.N.[Cl][Pt][Cl] [Cisplatin]
Platinum content in the nucleus [1]: 0.6 ng Pt/10^6 cells
EC50 [2]: 3000 nM

Cc1ccnc(-c2cc(C)ccn2)c1.Cc1ccnc(-c2cc(C)ccn2)c1.[Cl-].[Cl-].[Ru+2].c1csc(-c2ccc(-c3ccc(-c4nc5c6cccnc6c6ncccc6c5[nH]4)s3)s2)c1 [TLD-1433]
MTD in zebrafish embryo [3]: 4.6 mM

[Ru+2].c1ccc(-c2ccccn2)nc1.c1ccc(-c2ccccn2)nc1.c1ccc(-c2ccccn2)nc1 [[Ru(bpy)3]^2+]
1O2 generation quantum yield Φ^refΔ [4]: 0.73

Reference: publication PMC9200134 (Chemical Science, 2022)
